Laboratory results from ChEMBL document CHEMBL1955854, “New retinoid derivatives as back-ups of Adarotene” (Bioorg Med Chem, 2012).

Key:
[1] = Chemical stability in aqueous buffer containing 5% DMSO and 5% tween 80 at pH 1.2 assessed as compound recovery in anoxic conditions after 3 hrs by UPLC analysis; type: physicochemical; conditions: read-out: Stability
Procedure, shortened: (§1)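 Stability at 37 °C in aqueous buffer with 5% DMSO and 5% Tween 80 at pH 1.2, 6.8 or 7.4; percent recovery by HPLC/UPLC on BEH C18 column, water+0.1% TFA/acetonitrile gradient from 40% to 95% acetonitrile over 8 min, room temperature.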

[2] = Chemical stability in aqueous buffer containing 5% DMSO and 5% tween 80 at pH 6.8 assessed as compound recovery in anoxic conditions after 24 hrs by UPLC analysis; type: physicochemical; conditions: read-out: Stability; procedure, shortened: as §1
[3] = Chemical stability in aqueous buffer containing 5% DMSO and 5% tween 80 at pH 7.4 assessed as compound recovery in anoxic conditions after 24 hrs by UPLC analysis; type: physicochemical; conditions: read-out: Stability; procedure, shortened: as §1
[4] = Chemical stability in aqueous buffer containing 5% DMSO and 5% tween 80 at pH 1.2 assessed as compound recovery in anoxic conditions after 12 hrs by UPLC analysis; type: physicochemical; conditions: pH 1.2, 12 h; procedure, shortened: as §1
NCI-H460 [5] = test: Antiproliferative activity against human NCI-H460 cells incubated for 24 hrs drug exposure measured after 48 hrs of recovery by sulforhodamine B assay; type: functional, cell-based
[6] = Solubility in water; type: physicochemical; conditions: buffer
A-431 [7] = test: Antiproliferative activity against human A431 cells incubated for 24 hrs drug exposure measured after 48 hrs of recovery by sulforhodamine B assay; type: functional, cell-based
[8] = Chemical stability in aqueous buffer containing 5% DMSO and 5% tween 80 at pH 6.8 assessed as compound recovery in anoxic conditions after 6 hrs by UPLC analysis; type: physicochemical; conditions: read-out: Stability; procedure, shortened: as §1
[9] = Chemical stability in aqueous buffer containing 5% DMSO and 5% tween 80 at pH 7.4 assessed as compound recovery in anoxic conditions after 6 hrs by UPLC analysis; type: physicochemical; conditions: read-out: Stability; procedure, shortened: as §1
NCI-H460 [10] = test: Antitumor activity against human NCI-H460 cells xenografted in nude CD1 mouse assessed as tumor volume inhibition at 18 mg/kg, iv administered qd 3 times per week for 2 weeks relative to control; type: functional; conditions: NCI-H460, 336 h, read-out: TGI
Procedure, shortened: (§2)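 CD1 nude mice given s.c. right-flank NCI-H460 (3 × 10⁶) or A431 (5 × 10⁶) cells from culture on day 0; eight mice per group. Dosing began day 3 at ~50 mm³ tumors; vehicle 10% DMSO, 9% HPBCD, 14.4% PEG1000 in water. Diameters taken biweekly by caliper; mice weighed daily, maximum BWL% reported; Mann–Whitney versus vehicle.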

A-431 [11] = test: Antitumor activity against human A431 cells xenografted in nude CD1 mouse assessed as tumor volume inhibition at 37 mg/kg, iv administered qd 3 times per week for 2 weeks relative to control; type: functional; conditions: A-431, 336 h, read-out: TGI; procedure, shortened: as §2
A-431 [12] = test: Antitumor activity against human A431 cells xenografted in nude CD1 mouse assessed as tumor volume inhibition at 10 mg/kg, iv administered qd 3 times per week for 2 weeks relative to control; type: functional; conditions: A-431, 336 h, read-out: TGI; procedure, shortened: as §2
Mus musculus [13] = test: Toxicity in nude CD1 mouse xenografted with human NCI-H460 NSCLC cells assessed as body weight loss at 18 mg/kg, iv administered qd 3 times per week for 2 weeks; type: organism-based; set-up: dose 18 mg/kg, route intravenous; conditions: in vivo, 336 h; procedure, shortened: as §2
Mus musculus [14] = test: Toxicity in nude CD1 mouse xenografted with human A431 cells assessed as body weight loss at 37 mg/kg, iv administered qd 3 times per week for 2 weeks; type: organism-based, A-431; set-up: dose 37 mg/kg, route intravenous; conditions: in vivo, 336 h; procedure, shortened: as §2
Mus musculus [15] = test: Toxicity in nude CD1 mouse xenografted with human A431 cells assessed as body weight loss at 10 mg/kg, iv administered qd 3 times per week for 2 weeks; type: organism-based, A-431; set-up: dose 10 mg/kg, route intravenous; conditions: in vivo, 336 h; procedure, shortened: as §2
[16] = Toxicity in iv dosed nude CD1 mouse xenografted with human A431 cells assessed as mortality administered qd 3 times per week for 2 weeks; type: organism-based, A-431; conditions: in vivo
Plasma [17] = test: Prodrug conversion in mouse plasma assessed as drug concentration at 0.5 hrs; type: ADME, cell-free
Procedure, shortened: (§3)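 Prodrugs already shown stable at pH 1.2, 6.8 and 7.4 were incubated in murine plasma and sampled over time up to 6 h. A parallel incubation used murine plasma pretreated with the esterase inhibitor PMSF (phenylmethyl sulfonyl fluoride).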

Plasma [18] = test: Prodrug conversion in mouse plasma assessed as drug concentration at 0.5 hrs in presence of esterase inhibitor PMSF; type: ADME, cell-free
Procedure, shortened: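 Prodrug incubated with murine plasma pretreated with the esterase inhibitor PMSF, run alongside untreated plasma; release of parent followed over time.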

Plasma [19] = test: Prodrug conversion in mouse plasma assessed as drug concentration at 1 hr; type: ADME, cell-free; procedure, shortened: as §3
Plasma [20] = test: Prodrug conversion in mouse plasma assessed as drug concentration at 3 hrs; type: ADME, cell-free; procedure, shortened: as §3
Plasma [21] = test: Prodrug conversion in mouse plasma assessed as drug concentration at 6 hrs; type: ADME, cell-free; procedure, shortened: as §3
Plasma [22] = test: Prodrug conversion in mouse plasma assessed as drug concentration at 6 hrs in presence of esterase inhibitor PMSF; type: ADME, cell-free; procedure, shortened: as §3

Row | Structure (SMILES) | remaining at 3 h [1] [%] | remaining at 24 h [2] [%] | remaining at 24 h [3] [%] | Stability [4] | IC50 (NCI-H460 [5]) [nM] | solubility [6] | IC50 (A-431 [7]) [nM] | other results
1 | O=C(O)/C=C/c1ccc(-c2ccc(OCCN3CCOCC3)c(C34CC5CC(CC(C5)C3)C4)c2)cc1 | > 99 | > 99 | > 99 | Stable | > 10000 | Insoluble |  | 
2 | N#CCOc1ccc(-c2ccc(/C=C/C(=O)O)cc2)cc1C12CC3CC(CC(C3)C1)C2 | > 99 | > 99 | > 99 | Stable | 850 | Insoluble |  | 
3 | COCCOCOc1ccc(-c2ccc(/C=C/C(=O)O)cc2)cc1C12CC3CC(CC(C3)C1)C2 |  |  |  | Stable | 4200 | Insoluble |  | 
4 | O=C(O)/C=C/c1ccc(-c2ccc(OCN3C(=O)c4ccccc4C3=O)c(C34CC5CC(CC(C5)C3)C4)c2)cc1 | > 99 | > 99 | > 99 | Stable | 8400 | Insoluble |  | 
5 | CCCOC(=O)OCOc1ccc(-c2ccc(/C=C/C(=O)O)cc2)cc1C12CC3CC(CC(C3)C1)C2 | > 99 | > 99 | > 99 | Stable | 320 | Insoluble |  | 
6 | CC(=O)Oc1ccc(-c2ccc(/C=C/C(=O)O)cc2)cc1C12CC3CC(CC(C3)C1)C2 | > 99 | > 99 | > 99 | Stable | 260 | Insoluble | 530 | 
7 | O=C(O)/C=C/c1ccc(-c2ccc(OC(=O)CCCN3CCOCC3)c(C34CC5CC(CC(C5)C3)C4)c2)cc1 | > 99 | 90 | 88 | Stable | 220 | Insoluble | 340 | remaining at 6 h [8]: 99%; remaining at 6 h [9]: 99%; inhibition in vivo at 18 mg/kg (NCI-H460 [10]): 37%; inhibition in vivo at 37 mg/kg (A-431 [11]): 59%; inhibition in vivo at 10 mg/kg (A-431 [12]): 34%; Activity (Mus musculus [13]): 10%; Activity (Mus musculus [14]): 18%; Activity (Mus musculus [15]): 0%; MTD at 336 h [16]: 18 mg/kg
8 | CN1CCN(CCCC(=O)Oc2ccc(-c3ccc(/C=C/C(=O)O)cc3)cc2C23CC4CC(CC(C4)C2)C3)CC1 | > 99 | 85 | 64 | Stable | 240 | Insoluble | 410 | remaining at 6 h [8]: 98%; remaining at 6 h [9]: 89%
9 | CC(C)[C@H](N)C(=O)Oc1ccc(-c2ccc(/C=C/C(=O)O)cc2)cc1C12CC3CC(CC(C3)C1)C2.Cl | > 99 | 39 | 12 | Stable | 510 | Insoluble | 410 | remaining at 6 h [8]: 92%; remaining at 6 h [9]: 62%
10 | O=C(O)/C=C/c1ccc(-c2ccc(OC(=O)COCCOCCOCC(=O)O)c(C34CC5CC(CC(C5)C3)C4)c2)cc1 | > 99 | > 99 | > 99 | Stable | 170 | Insoluble | 330 | 
11 | CCCCCCCCCCC(=O)Oc1ccc(-c2ccc(/C=C/C(=O)O)cc2)cc1C12CC3CC(CC(C3)C1)C2 | > 99 | > 99 | > 99 | Stable | 1540 | Insoluble |  | 
12 | CCCCC/C=C/C/C=C/CCCCCCCC(=O)Oc1ccc(-c2ccc(/C=C/C(=O)O)cc2)cc1C12CC3CC(CC(C3)C1)C2 |  |  |  | Stable | 7800 | Insoluble |  | 
13 | NC1(C(=O)Oc2ccc(-c3ccc(/C=C/C(=O)O)cc3)cc2C23CC4CC(CC(C4)C2)C3)CC1.O=C(O)C(F)(F)F | > 99 | > 99 | 62 | Stable | 100 | Insoluble | 400 | remaining at 6 h [9]: 88%; Drug metabolism (Plasma [17]): 97.02%; Drug metabolism (Plasma [18]): 87.31%; Drug metabolism (Plasma [19]): 96.87%; Drug metabolism (Plasma [20]): 96.66%; Drug metabolism (Plasma [21]): 96.31%; Drug metabolism (Plasma [22]): 97.77%
14 | O=C(O)/C=C/c1ccc(-c2ccc(OC(=O)C3CC3)c(C34CC5CC(CC(C5)C3)C4)c2)cc1 | > 99 | > 99 | > 99 | Stable | 850 | Insoluble |  | Drug metabolism (Plasma [17]): 100%; Drug metabolism (Plasma [18]): 43.95%; Drug metabolism (Plasma [19]): 100%; Drug metabolism (Plasma [20]): 100%; Drug metabolism (Plasma [21]): 100%; Drug metabolism (Plasma [22]): 99.76%
15 | CC(C)NC(=O)Oc1ccc(-c2ccc(/C=C/C(=O)O)cc2)cc1C12CC3CC(CC(C3)C1)C2 | > 99 | > 99 | > 99 | Stable | 5000 | Insoluble |  | 
16 | CNCCNC(=O)Oc1ccc(-c2ccc(/C=C/C(=O)O)cc2)cc1C12CC3CC(CC(C3)C1)C2.Cl | > 99 | 69 | 36 | Stable | 240 | Insoluble | 320 | remaining at 6 h [8]: 92%; remaining at 6 h [9]: 76%; Drug metabolism (Plasma [17]): 96.23%; Drug metabolism (Plasma [18]): 1.35%; Drug metabolism (Plasma [19]): 99.8%; Drug metabolism (Plasma [20]): 99.94%; Drug metabolism (Plasma [21]): 99.95%; Drug metabolism (Plasma [22]): 17.55%
17 | O=C(O)/C=C/c1ccc(-c2ccc(OC(=O)NC3CCN(C(=O)OCc4ccccc4)CC3)c(C34CC5CC(CC(C5)C3)C4)c2)cc1 | > 99 | > 99 | > 99 | Stable | 5000 | Insoluble |  | 
18 | O=C(O)/C=C/c1ccc(-c2ccc(OC(=O)NCC(=O)O)c(C34CC5CC(CC(C5)C3)C4)c2)cc1 | > 99 | > 99 | > 99 | Stable | 3000 | Insoluble |  | 
19 | CCCCCCCCCCCNC(=O)Oc1ccc(-c2ccc(/C=C/C(=O)O)cc2)cc1C12CC3CC(CC(C3)C1)C2 | > 99 | > 99 | > 99 | Stable | 1390 | Insoluble |  | 
20 | CC(C)C[C@H](NC(=O)Oc1ccc(-c2ccc(/C=C/C(=O)O)cc2)cc1C12CC3CC(CC(C3)C1)C2)C(=O)NCC(=O)O | > 99 | > 99 | > 99 | Stable | 3500 | Insoluble |  | 
